The text below walks through data of ChEMBL document CHEMBL1932985, “Identification of biaryl sulfone derivatives as antagonists of the histamine H₃ receptor: discovery of (R)-1-(2-(4'-(3-methoxypropylsulfonyl)biphenyl-4-yl)ethyl)-2-methylpyrrolidine (APD916)” (Bioorg Med Chem Lett, 2012).

A short description of data set [1]: Ratio of drug level in brain to plasma in Sprague-Dawley rat at 10 mg/kg, po and iv after 0.75 to 3 hrs by LC-MS/MS analysis. Format: ADME, organism-based. More on the design: dose 10 mg/kg, route oral. Conditions: read-out: BPR. In a few lines:
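Brain (µg/mg) and plasma (µg/mL) levels were measured after oral dosing, with three rats per time point. The b/p ratio was the mean of the nine individual ratios.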

The next data set deals with hERG (KCNH2) (Homo sapiens, UniProt Q12809). Description: Inhibition of human ERG at 3 uM by patch-clamp assay. On the technique in general: In patch-clamp work, channel activity is measured electrically.
Chain of hERG (KCNH2) (Q12809 whole entry): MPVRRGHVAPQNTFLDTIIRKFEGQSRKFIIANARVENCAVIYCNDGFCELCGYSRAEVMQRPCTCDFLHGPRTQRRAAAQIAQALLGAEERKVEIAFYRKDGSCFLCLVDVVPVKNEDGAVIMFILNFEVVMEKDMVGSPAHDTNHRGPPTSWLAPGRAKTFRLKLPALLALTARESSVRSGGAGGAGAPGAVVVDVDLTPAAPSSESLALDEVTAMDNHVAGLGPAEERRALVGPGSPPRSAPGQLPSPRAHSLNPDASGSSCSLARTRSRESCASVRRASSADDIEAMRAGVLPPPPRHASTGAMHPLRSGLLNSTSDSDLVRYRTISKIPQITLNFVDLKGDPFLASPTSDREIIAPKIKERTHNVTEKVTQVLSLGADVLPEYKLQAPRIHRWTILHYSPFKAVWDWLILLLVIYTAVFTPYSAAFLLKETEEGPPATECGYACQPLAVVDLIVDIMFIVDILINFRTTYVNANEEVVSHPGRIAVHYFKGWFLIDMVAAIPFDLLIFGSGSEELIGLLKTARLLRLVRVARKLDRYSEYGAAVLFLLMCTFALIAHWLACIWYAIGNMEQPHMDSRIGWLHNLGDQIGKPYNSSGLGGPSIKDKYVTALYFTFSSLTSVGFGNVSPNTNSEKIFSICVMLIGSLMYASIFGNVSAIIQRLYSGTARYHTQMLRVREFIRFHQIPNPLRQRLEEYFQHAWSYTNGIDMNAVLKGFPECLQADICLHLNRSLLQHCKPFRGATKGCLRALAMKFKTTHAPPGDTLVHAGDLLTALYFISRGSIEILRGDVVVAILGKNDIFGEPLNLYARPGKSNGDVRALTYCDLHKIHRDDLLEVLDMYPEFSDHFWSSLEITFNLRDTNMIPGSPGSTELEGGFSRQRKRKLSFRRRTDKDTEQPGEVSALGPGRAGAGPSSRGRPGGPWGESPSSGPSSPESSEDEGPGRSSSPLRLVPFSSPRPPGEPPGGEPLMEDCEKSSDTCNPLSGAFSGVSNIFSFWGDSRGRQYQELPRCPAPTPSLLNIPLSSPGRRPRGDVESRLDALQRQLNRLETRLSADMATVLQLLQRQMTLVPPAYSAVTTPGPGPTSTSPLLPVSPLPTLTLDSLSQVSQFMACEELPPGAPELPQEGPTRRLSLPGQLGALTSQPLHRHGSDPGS
Data set [2] concerns the target Voltage-gated inwardly rectifying potassium channel KCNH2 (Homo sapiens, UniProt Q12809). Put plainly: Inhibition of human ERG by patch-clamp assay.
The subject of data set [3] is Rattus norvegicus. Description: Inhibition of RAMH-induced dipsogenia in Sprague-Dawley rat at 0.6 mg/kg, po administered 6 hrs prior to RAMH challenge measured up to 20 mins. Format: functional. In a few lines:
(§1)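 Rats given compound orally 0.5 h (or, for duration of action, at selected times up to 6 h) before RAMH 10 mg/kg SC; water consumed over 20 min measured. Screening doses 1 or 0.3 mg/kg PO, also 0.1 mg/kg; duration study at 0.6 mg/kg PO. MED = minimum dose fully inhibiting drinking; means ± SEM.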

The target in a further data set is Histamine H3 receptor (Rattus norvegicus, UniProt Q9QYN8). Description: Displacement of N-[3H]-methylhistamine from histamine H3 receptor in rat cortex membranes. Type of data set: cell membranes, Membrane.
Chain of Histamine H3 receptor (Q9QYN8 whole entry): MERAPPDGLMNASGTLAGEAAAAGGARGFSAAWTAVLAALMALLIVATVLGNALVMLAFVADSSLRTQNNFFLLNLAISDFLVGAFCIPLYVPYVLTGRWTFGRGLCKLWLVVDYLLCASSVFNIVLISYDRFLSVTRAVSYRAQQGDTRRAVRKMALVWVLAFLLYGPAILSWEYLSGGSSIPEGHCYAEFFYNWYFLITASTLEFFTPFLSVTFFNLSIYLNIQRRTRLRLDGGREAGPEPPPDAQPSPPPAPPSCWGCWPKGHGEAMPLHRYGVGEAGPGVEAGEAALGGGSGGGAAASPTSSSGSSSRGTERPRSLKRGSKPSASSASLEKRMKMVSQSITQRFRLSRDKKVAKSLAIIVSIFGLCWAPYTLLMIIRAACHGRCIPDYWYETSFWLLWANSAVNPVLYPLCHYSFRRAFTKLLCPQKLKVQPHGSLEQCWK
The nature of data set [4]: Oral bioavailability in Sprague-Dawley rat at 10 mg/kg by LC-MS/MS analysis. Type of data set: ADME, organism-based. Conditions: in vivo. Put shortly: (§2)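 Rat PK after IV and PO dosing; plasma Cmax, Tmax, IV half-life and Vss determined; oral bioavailability from AUCpo/AUCiv. Metabolite exposure determined after a 3 mg/kg PO parent dose.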
The subject of data set [5] is Rattus norvegicus. Description: Volume of distribution at steady state in Sprague-Dawley rat at 10 mg/kg, po and iv by LC-MS/MS analysis. Conditions: in vivo. The arrangement: dose 10 mg/kg, route oral. Type of data set: ADME, organism-based. In a few lines:
(§3)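 Rats were given the compound both IV and PO in a routine PK study. Tmax came from the PO arm and Vss from the IV arm.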

A short description of data set [6]: Cmax in Sprague-Dawley rat plasma at 10 mg/kg, po and iv by LC-MS/MS analysis. Format: ADME, organism-based. The arrangement: dose 10 mg/kg, route oral. Put shortly: as §2
Data set [7] deals with Rattus norvegicus. Put plainly: Inhibition of RAMH-induced dipsogenia in po dosed Sprague-Dawley rat administered 30 mins prior to RAMH challenge measured up to 20 mins. Type of data set: functional. The settings on record: read-out: MED. In a few lines: as §1
The nature of data set [8]: Tmax in Sprague-Dawley rat at 10 mg/kg, po and iv by LC-MS/MS analysis. Type of data set: ADME, organism-based. More on the design: dose 10 mg/kg, route oral. The settings on record: in vivo. Put shortly: as §3
A short description of data set [9]: Half life in Sprague-Dawley rat at 10 mg/kg, iv by LC-MS/MS analysis. Type of data set: ADME, organism-based. Conditions: in vivo. The arrangement: dose 10 mg/kg, route intravenous. Put shortly: as §2
A short description of data set [10]: Solubility of the compound in water. Type of data set: physicochemical.
The nature of data set [11]: Ratio of (R)-3-(4'-(2-(2-methylpyrrolidin-1-yl)ethyl)biphenyl-4-ylsulfonyl)propan-1-ol level in brain to plasma in Sprague-Dawley rat at 3 mg/kg, po and iv after 0.75 to 3 hrs by LC-MS/MS analysis. Type of data set: ADME, organism-based. The arrangement: dose 3 mg/kg, route oral. Put shortly:
(§4)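 Exposure to the hydroxylated metabolite was measured after the propyl parent was given to rats at 3 mg/kg PO. Brain (µg/mg) and plasma (µg/mL) levels were taken at 3 time points, and the ratio was the mean.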

The nature of data set [12]: Oral bioavailability in Sprague-Dawley rat at 3 mg/kg by LC-MS/MS analysis. Format: ADME, organism-based. Conditions: in vivo. In a few lines: as §2
For data set [13], the system named is Rattus norvegicus. Put plainly: Volume of distribution at steady state in Sprague-Dawley rat at 3 mg/kg, po and iv by LC-MS/MS analysis. Type of data set: ADME, organism-based. The arrangement: dose 3 mg/kg, route oral. The settings on record: in vivo. Put shortly:
as §3

Another data set deals with Plasma. Description: Cmax in Sprague-Dawley rat plasma assessed as (R)-3-(4'-(2-(2-methylpyrrolidin-1-yl)ethyl)biphenyl-4-ylsulfonyl)propan-1-ol level at 3 mg/kg, po and iv by LC-MS/MS analysis. The arrangement: dose 3 mg/kg, route oral. The settings on record: in vivo. Format: ADME, organism-based. Put shortly:
as §2

The test system of data set [14] is Rattus norvegicus. Description: Tmax in Sprague-Dawley rat assessed as (R)-3-(4'-(2-(2-methylpyrrolidin-1-yl)ethyl)biphenyl-4-ylsulfonyl)propan-1-ol level at 3 mg/kg, po and iv by LC-MS/MS analysis. More on the design: dose 3 mg/kg, route oral. Type of data set: ADME, organism-based. Conditions: in vivo. In a few lines: as §4
A short description of data set [15]: Cmax in Sprague-Dawley rat plasma at 3 mg/kg, po and iv by LC-MS/MS analysis. More on the design: dose 3 mg/kg, route oral. Format: ADME, organism-based. In a few lines:
as §2

Data set [16] can be described thus: Half life in Sprague-Dawley rat at 3 mg/kg, iv by LC-MS/MS analysis. Format: ADME, organism-based. More on the design: dose 3 mg/kg, route intravenous. The settings on record: in vivo. Put shortly: as §2
A short description of data set [17]: Tmax in Sprague-Dawley rat at 3 mg/kg, po and iv by LC-MS/MS analysis. Format: ADME, organism-based. More on the design: dose 3 mg/kg, route oral. Conditions: in vivo. Put shortly:
as §3

Chain of Voltage-gated inwardly rectifying potassium channel KCNH2 (Q12809 whole entry): as the sequence (Q12809 whole entry) above

In general, inhibition refers to the drop in the measured response relative to a control, in per cent. Lower therefore signals a response near the control. The term IC50 denotes the concentration that inhibits the measured activity by half. As usually defined, the inhibition in vivo is the percentage by which the read-out fell short of the control. A higher inhibition in vivo goes with a response far below the control. A word on the Ki: it is the dissociation constant of the complex between target and ligand, obtained from inhibition or displacement. The bioavailability is the share of a dose that reaches the circulation, judged against a reference dose that is usually intravenous. The low end stands for little systemic uptake, the high end for much systemic uptake. A word on the Cmax: it is the highest concentration seen after dosing. By Tmax is commonly meant the time at which the peak concentration occurs. A word on the half-life: it is how long it takes for the measured level to halve. Higher therefore signals slow loss. As for `COCCS(=O)(=O)c1ccc(-c2ccc(CCN3CCC[C@H]3C)cc2)cc1`, in data set [1], the Kp is 1.73. The inhibition at 3 µM at hERG (KCNH2) was 29%. This compound registered an IC50 in data set [2] of 7400 nM. In the data set on Rattus norvegicus [3], this compound had an inhibition in vivo at 0.6 mg/kg of less than 20%. Moreover, the affinity on Histamine H3 receptor, expressed as Ki, was 1.4 nM. This compound yielded a bioavailability in data set [4] of 68.5%. The Vdss with Rattus norvegicus [5] came out at 7.6 L/kg. For the same compound, the Cmax in data set [6] stood at 184 ng/mL. In the data set with Rattus norvegicus [7], the minimal effective dose was 0.3 mg/kg. In addition, the Tmax in data set [8] amounted to 18 min. In addition, the half-life in data set [9] is 42 min.

The compound `C[C@@H]1CCCN1CCc1ccc(-c2ccc(S(=O)(=O)CCCO)cc2)cc1` came in with an IC50 in data set [2] of more than 30000 nM. Besides, the Ki on Histamine H3 receptor turned out to be 0.8 nM. Also, the minimal effective dose in the data set with Rattus norvegicus [7] was 1 mg/kg.

The solubility is how much of the substance goes into solution per volume. A low value points to a poorly soluble substance. Take `COCCS(=O)(=O)c1ccc(-c2ccc(CCN3CCC[C@H]3C)cc2)cc1.Cl`: the solubility in [10] is more than 30 mg/mL.

Consider `CCCS(=O)(=O)c1ccc(-c2ccc(CCN3CCC[C@H]3C)cc2)cc1`, for which, in data set [11], the BPR turned out to be 0.7. In data set [12], this compound returned a bioavailability of less than 0.1%. The compound also yielded a Vdss with Rattus norvegicus [13] of 5.9 L/kg. The Cmax with Plasma was 449 ng/mL; in [15], 6 ng/mL. Also, the Ki on Histamine H3 receptor is 0.6 nM. In addition, the Tmax with Rattus norvegicus [14] is 180 min; in data set [17], 6 min. Besides, the half-life in [16] was 18 min. Besides, the minimal effective dose in the data set with Rattus norvegicus [7] worked out at 0.3 mg/kg.

With `CCOCCS(=O)(=O)c1ccc(-c2ccc(CCN3CCC[C@H]3C)cc2)cc1`, on hERG (KCNH2), at 3 µM the inhibition was 45%. For the same compound, the Ki on Histamine H3 receptor worked out at 1 nM. Moreover, the minimal effective dose in the data set with Rattus norvegicus [7] is 0.3 mg/kg.

As to `C[C@@H]1CCCN1CCc1ccc(-c2ccc(S(C)(=O)=O)cc2)cc1`, the Kp in data set [1] was found to be 3.03. The Ki on Histamine H3 receptor turned out to be 1.3 nM. For the same compound, the bioavailability in data set [4] came to 100%. Further, in the data set with Rattus norvegicus [5], the Vdss was 19.8 L/kg. Moreover, the concentration in data set [6] peaked (Cmax) at 218 ng/mL. Also, in the data set on Rattus norvegicus [7], the minimal effective dose came to 0.3 mg/kg. Moreover, the Tmax in data set [8] is 240 min. Further, the half-life in [9] is 216 min.

Compound `C[C@@H]1CCCN1CCc1ccc(-c2ccc(S(=O)(=O)Cc3ccccc3)cc2)cc1` had an inhibition at 3 µM against hERG (KCNH2) of 95%. The same compound registered a Ki at Histamine H3 receptor of 0.6 nM.

On Histamine H3 receptor, `COCS(=O)(=O)c1ccc(-c2ccc(CCN3CCC[C@H]3C)cc2)cc1` displayed a Ki of 2.44 nM.

`C[C@@H]1CCCN1CCc1ccc(-c2ccc(S(=O)(=O)C3CCOCC3)cc2)cc1` returned a Ki on Histamine H3 receptor of 1.1 nM. The minimal effective dose with Rattus norvegicus [7] turned out to be 1 mg/kg.

In turn, `C[C@@H]1CCCN1CCc1ccc(-c2ccc(S(=O)(=O)CC3CCOCC3)cc2)cc1` came in with a Ki on Histamine H3 receptor of 0.17 nM. In addition, in the data set on Rattus norvegicus [7], the minimal effective dose turned out to be 0.3 mg/kg.
